How the values were obtained:
Assay type in all cases: functional, cell-based
[1] = target: 5-hydroxytryptamine receptor 2A (Homo sapiens) (UniProt P28223); test: Antagonist activity at human 5-HT2A receptor assessed as inhibition of intracellular calcium mobilization by FLIPR assay
How it was run: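 FLIPR Tetra calcium-dye assay at human 5-HT2A. Compounds without intrinsic activity that inhibited the fluorescence rise to the EC80 of 5-HT by at least 50% at 10 μM went on to Ke determination. For this, an 8-point half-log 5-HT concentration-response curve was run with and without a single antagonist concentration. Ke = [L]/(DR-1), where DR = A'/A (ratio of 5-HT EC50s).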

[2] = target: T1, Alpha-1A adrenergic receptor (Homo sapiens) (UniProt P35348); test: Antagonist activity at human alpha1A receptor assessed as inhibition of intracellular calcium mobilization by FLIPR assay
T1 sequence (whole entry): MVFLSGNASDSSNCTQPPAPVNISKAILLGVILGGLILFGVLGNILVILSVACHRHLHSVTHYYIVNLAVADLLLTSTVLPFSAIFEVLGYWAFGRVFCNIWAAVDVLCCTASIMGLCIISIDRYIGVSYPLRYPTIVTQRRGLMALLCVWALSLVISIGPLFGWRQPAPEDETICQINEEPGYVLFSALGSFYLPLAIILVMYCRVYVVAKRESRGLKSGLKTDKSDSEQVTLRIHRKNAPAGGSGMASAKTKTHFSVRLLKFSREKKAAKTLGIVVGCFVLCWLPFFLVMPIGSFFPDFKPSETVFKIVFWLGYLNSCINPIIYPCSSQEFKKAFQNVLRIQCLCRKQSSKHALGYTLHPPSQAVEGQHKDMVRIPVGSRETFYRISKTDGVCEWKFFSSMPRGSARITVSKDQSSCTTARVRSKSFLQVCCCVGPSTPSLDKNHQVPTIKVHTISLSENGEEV
How it was run: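 Human α1A-adrenergic receptor, FLIPR Tetra calcium-mobilization assay with a calcium-sensitive fluorescent dye. Ke was derived from agonist concentration-response EC50 shifts by a single antagonist concentration, using Ke = [L]/(DR-1) as for the 5-HT2A set.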

[3] = target: 5-hydroxytryptamine receptor 2A (Homo sapiens) (UniProt P28223); test: Agonist activity at human 5-HT2A receptor assessed as intracellular calcium mobilization at 10 uM by FLIPR assay
How it was run: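 Multi-well FLIPR Tetra screen at 10 μM for intrinsic activity at human 5-HT2A receptor. Read-out is receptor-mediated mobilization of internal calcium, detected with a calcium-sensitive fluorescent dye.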

Chain of 5-hydroxytryptamine receptor 2A (Homo sapiens) (P28223 whole entry): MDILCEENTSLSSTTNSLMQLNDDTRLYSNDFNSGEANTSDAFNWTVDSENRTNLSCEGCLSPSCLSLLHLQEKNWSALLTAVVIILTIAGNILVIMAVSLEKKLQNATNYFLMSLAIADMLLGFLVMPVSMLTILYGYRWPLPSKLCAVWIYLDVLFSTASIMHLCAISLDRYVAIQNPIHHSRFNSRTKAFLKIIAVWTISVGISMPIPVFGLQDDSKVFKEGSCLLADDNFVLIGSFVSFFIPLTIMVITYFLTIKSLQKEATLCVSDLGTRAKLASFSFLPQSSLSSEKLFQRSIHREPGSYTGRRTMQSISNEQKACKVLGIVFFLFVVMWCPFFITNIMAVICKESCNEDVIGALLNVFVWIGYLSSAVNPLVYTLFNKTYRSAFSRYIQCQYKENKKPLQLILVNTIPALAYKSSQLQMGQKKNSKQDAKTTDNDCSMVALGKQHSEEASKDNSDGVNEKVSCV

| SMILES | Ke [1] [nM] | Ke [2] [nM] | Emax [3] [%] |
| --- | --- | --- | --- |
| CCC(CC)COc1c(OC)cc2c3c1-c1cc4c(cc1CC3N(C)CC2)OCO4 (centres undefined) | 806 | > 10000 |  |
| CCCCCCOc1c(OC)cc2c3c1-c1cc4c(cc1CC3N(C)CC2)OCO4 (racemic) | 71 | > 10000 |  |
| CCCCCOc1cc2c3c(c1OC)-c1cc4c(cc1CC3N(C)CC2)OCO4 (racemic) | > 10000 | 449 |  |
| COc1cc2c3c(c1OCC1CCC1)-c1cc4c(cc1CC3N(C)CC2)OCO4 (racemic) |  | > 10000 | 25 |
| COc1c(OCC2CC2)cc2c3c1-c1cc4c(cc1CC3N(C)CC2)OCO4 (racemic) | 484 | 195 |  |
| COc1c(OCc2ccccc2)cc2c3c1-c1cc4c(cc1CC3N(C)CC2)OCO4 (racemic) | 154 | 1920 |  |
| COc1cc2c3c(c1OCC1CCCCC1)-c1cc4c(cc1CC3N(C)CC2)OCO4 (racemic) | 1720 | > 10000 |  |
| COc1cc2c3c(c1OC)-c1cc4c(cc1CC3N(CC1CC1)CC2)OCO4 (racemic) | > 10000 | 319 |  |
| COc1c(Br)c2c3c(c1OC)-c1c(Br)c4c(c(Br)c1CC3N(C)CC2)OCO4 (racemic) | 43 | > 10000 |  |
| CCCN1CCc2cc(OC)c(OC)c3c2C1Cc1cc2c(cc1-3)OCO2 (racemic) | > 10000 | 38 |  |
| COc1cc2c3c(c1OCC(C)C)-c1cc4c(cc1CC3N(C)CC2)OCO4 (racemic) | 367 | > 10000 |  |
| COc1c(Br)c2c3c(c1OC)-c1cc4c(cc1CC3N(C)CC2)OCO4 (racemic) | 53 | > 10000 |  |
| CCCCCN1CCc2cc(OC)c(OC)c3c2C1Cc1cc2c(cc1-3)OCO2 (racemic) | > 10000 | 720 |  |
| COc1cc2c3c(c1OCCC(C)C)-c1cc4c(cc1CC3N(C)CC2)OCO4 (racemic) |  | > 10000 | 19 |
| CCOc1cc2c3c(c1OC)-c1cc4c(cc1CC3N(C)CC2)OCO4 (racemic) | 378 | 52 |  |
| CCN1CCc2cc(OC)c(OC)c3c2C1Cc1cc2c(cc1-3)OCO2 (racemic) |  | 26 |  |
| CCCCOc1cc2c3c(c1OC)-c1cc4c(cc1CC3N(C)CC2)OCO4 (racemic) | 943 | 234 |  |
| C=CCOc1c(OC)cc2c3c1-c1cc4c(cc1CC3N(C)CC2)OCO4 (racemic) | 70 | > 10000 |  |
| COc1cc2c3c(c1OCCCO)-c1cc4c(cc1CC3N(C)CC2)OCO4 (racemic) | 708 | > 10000 |  |
| COc1cc2c3c(c1OCC1CCCC1)-c1cc4c(cc1CC3N(C)CC2)OCO4 (racemic) |  | > 10000 | 35 |
| CCCCN1CCc2cc(OC)c(OC)c3c2C1Cc1cc2c(cc1-3)OCO2 (racemic) | > 10000 | 210 |  |
| COc1cc2c3c(c1OC)-c1cc4c(cc1CC3N(C)CC2)OCO4 (racemic) |  | 36 |  |
| CCCOc1cc2c3c(c1OC)-c1cc4c(cc1CC3N(C)CC2)OCO4 (racemic) | 389 | 133 |  |
